Consider eleven compounds from ChEMBL document CHEMBL1131454 (J Med Chem, 1998).

Each structure is given as a SMILES string.

Assay [1] addresses T1, Progesterone receptor (Homo sapiens, UniProt P06401).
T1 sequence (P06401 whole entry): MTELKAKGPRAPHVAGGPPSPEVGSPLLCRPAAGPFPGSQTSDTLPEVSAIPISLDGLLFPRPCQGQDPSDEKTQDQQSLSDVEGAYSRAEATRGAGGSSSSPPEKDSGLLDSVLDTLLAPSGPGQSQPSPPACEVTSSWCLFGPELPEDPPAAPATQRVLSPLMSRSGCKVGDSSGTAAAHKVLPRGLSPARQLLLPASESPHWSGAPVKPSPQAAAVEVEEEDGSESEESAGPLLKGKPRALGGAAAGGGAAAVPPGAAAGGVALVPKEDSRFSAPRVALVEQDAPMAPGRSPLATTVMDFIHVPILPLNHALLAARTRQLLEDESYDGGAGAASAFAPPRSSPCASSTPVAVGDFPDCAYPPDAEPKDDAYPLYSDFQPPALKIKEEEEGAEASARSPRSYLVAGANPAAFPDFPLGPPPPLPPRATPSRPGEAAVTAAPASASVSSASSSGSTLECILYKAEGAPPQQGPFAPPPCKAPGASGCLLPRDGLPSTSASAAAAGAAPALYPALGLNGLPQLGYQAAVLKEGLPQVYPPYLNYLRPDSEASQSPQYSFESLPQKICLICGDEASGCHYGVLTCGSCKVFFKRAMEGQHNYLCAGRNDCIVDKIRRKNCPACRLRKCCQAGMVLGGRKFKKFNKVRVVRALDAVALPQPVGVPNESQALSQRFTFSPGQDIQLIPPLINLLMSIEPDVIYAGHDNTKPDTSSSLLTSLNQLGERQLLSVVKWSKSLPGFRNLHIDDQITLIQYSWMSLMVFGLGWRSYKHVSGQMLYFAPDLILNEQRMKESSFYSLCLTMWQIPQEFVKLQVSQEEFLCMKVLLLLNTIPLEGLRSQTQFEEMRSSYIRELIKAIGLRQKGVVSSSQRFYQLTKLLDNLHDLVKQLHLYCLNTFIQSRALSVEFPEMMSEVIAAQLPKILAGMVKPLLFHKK
The assay can be described thus: Agonistic activity to the human progesterone receptor (hPR)assayed in CV-1 cells in cotransfection assay. The class given is functional, cell-based.

For assay [2], the target named is T1, Progesterone receptor. Put plainly: The binding affinity on Human progesterone receptor (hPR-A) using progesterone as radioligand.
Assay [3] deals with T2, Progesterone receptor (Homo sapiens) (UniProt P06401).
T2 sequence (whole entry): T1 sequence (P06401 whole entry)
Put plainly: Agonist efficacy for human progesterone receptor (hPR) was compared to that of progesterone (100%). The class given is functional. Summed up:
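Cotransfection assay in CV-1 cells transiently transfected by calcium phosphate coprecipitation with hPR plasmid, MTV-LUC reporter, pRS-β-Gal and filler DNA. Full dose–response curves from 10^-12 to 10^-5 M were run. […] Values are the mean of at least three experiments with triplicate determinations, or of two experiments, or a single experiment.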

Assay [4] concerns the target T1, Progesterone receptor. Put plainly: Antagonistic activity was determined in Human progesterone receptor(hPR) of CV-1 cells in cotransfection assay. The class given is functional, cell-based.
Assay [5] addresses T2, Progesterone receptor (Homo sapiens). The assay can be described thus: Human progesterone receptor (hPR) antagonist efficacy was determined as a function (%) of maximal inhibition of progesterone at EC50 value. The class given is functional. Summed up: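 hPR antagonist-mode cotransfection in CV-1 cells transiently transfected by calcium phosphate coprecipitation with hPR plasmid, MTV-LUC reporter, pRS-β-Gal and filler DNA. […] Values come from one, two, or at least three experiments in triplicate.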

Assay [6] concerns the target T3, Glucocorticoid receptor (Homo sapiens, UniProt P04150).
T3 sequence (P04150 whole entry): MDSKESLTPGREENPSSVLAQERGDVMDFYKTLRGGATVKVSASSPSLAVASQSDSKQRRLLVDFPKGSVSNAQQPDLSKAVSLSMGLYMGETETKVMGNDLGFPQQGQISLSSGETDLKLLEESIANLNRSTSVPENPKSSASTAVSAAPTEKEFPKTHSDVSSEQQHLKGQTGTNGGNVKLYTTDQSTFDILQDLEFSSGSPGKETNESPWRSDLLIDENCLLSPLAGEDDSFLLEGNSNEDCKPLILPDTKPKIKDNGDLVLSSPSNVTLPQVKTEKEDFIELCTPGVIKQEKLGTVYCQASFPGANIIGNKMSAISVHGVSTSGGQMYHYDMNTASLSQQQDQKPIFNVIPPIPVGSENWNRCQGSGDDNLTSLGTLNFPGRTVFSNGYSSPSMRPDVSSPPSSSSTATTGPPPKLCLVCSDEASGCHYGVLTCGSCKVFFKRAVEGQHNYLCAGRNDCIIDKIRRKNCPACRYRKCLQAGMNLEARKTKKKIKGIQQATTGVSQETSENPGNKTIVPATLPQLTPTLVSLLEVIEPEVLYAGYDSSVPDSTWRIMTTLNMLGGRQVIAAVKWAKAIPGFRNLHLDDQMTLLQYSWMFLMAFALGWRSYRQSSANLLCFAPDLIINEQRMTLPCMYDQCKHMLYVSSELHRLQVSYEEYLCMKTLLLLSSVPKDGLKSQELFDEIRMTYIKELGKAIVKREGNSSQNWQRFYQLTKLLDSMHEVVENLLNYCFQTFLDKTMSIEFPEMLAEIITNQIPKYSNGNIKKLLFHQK
Put plainly: Agonist activity against Human glucocorticoid receptor(hGR) expressed in CV-1 cells. The class given is functional, cell-based.

The target of assay [7] is T4, Mineralocorticoid receptor (Homo sapiens, UniProt P08235).
T4 sequence (P08235 whole entry): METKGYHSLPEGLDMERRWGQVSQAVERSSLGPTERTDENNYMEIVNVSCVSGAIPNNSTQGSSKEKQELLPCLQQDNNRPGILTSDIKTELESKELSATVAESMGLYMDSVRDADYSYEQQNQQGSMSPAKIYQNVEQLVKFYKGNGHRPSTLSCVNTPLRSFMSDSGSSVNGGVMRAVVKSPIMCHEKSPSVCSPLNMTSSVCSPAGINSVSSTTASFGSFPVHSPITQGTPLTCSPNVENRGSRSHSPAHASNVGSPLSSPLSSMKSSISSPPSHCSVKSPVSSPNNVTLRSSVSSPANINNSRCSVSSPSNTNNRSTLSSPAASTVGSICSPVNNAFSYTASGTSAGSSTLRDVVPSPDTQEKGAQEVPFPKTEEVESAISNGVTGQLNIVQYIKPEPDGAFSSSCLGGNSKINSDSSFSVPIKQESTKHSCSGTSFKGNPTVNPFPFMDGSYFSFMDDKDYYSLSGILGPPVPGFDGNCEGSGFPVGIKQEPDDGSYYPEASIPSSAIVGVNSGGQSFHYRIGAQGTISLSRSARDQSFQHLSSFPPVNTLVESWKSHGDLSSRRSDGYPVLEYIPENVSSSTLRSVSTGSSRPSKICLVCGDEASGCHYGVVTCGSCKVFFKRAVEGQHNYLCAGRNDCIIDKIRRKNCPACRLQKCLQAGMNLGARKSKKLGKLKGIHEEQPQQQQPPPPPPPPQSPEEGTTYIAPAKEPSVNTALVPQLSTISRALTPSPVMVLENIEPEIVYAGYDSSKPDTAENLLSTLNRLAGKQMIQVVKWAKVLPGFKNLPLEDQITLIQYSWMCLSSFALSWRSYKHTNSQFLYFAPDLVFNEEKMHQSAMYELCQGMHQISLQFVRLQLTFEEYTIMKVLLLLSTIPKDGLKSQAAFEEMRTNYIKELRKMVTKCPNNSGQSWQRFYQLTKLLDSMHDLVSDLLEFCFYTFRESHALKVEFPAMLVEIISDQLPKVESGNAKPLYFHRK
The assay can be described thus: Antagonistic activity was determined in Human mineralocorticoid receptor(hMR) of CV-1 cells in cotransfection assay. Format: functional, cell-based.

The target in assay [8] is T3, Glucocorticoid receptor.
Assay [9] concerns the target T5, Androgen receptor (Homo sapiens, UniProt P10275).
T5 sequence (P10275 whole entry): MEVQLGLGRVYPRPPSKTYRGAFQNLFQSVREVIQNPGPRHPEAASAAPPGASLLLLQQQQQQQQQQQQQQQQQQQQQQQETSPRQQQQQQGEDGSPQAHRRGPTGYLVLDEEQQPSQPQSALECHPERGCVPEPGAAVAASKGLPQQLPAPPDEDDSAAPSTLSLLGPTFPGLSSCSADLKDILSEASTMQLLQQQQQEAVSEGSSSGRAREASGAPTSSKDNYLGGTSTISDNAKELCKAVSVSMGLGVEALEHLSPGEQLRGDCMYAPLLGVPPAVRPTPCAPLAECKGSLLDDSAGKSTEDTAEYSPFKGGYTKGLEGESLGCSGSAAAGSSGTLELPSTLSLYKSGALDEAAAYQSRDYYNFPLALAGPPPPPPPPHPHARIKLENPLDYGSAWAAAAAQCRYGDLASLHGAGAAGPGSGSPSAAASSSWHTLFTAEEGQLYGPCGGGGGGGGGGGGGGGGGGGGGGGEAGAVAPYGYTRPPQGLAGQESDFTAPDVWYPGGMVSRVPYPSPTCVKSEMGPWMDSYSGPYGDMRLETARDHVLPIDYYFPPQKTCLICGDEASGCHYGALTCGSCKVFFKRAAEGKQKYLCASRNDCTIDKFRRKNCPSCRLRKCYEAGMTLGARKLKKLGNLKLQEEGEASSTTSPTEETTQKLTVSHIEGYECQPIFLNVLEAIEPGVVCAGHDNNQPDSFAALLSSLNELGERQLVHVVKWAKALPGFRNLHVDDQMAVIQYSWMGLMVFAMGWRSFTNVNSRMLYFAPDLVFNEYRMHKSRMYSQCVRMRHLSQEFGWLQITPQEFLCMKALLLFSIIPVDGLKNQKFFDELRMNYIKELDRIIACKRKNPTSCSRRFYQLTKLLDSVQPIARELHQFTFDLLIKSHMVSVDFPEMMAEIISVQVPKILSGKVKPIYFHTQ

Assay [10] concerns the target T5, Androgen receptor. This is another data set of the same source.
The target in assay [11] is T3, Glucocorticoid receptor. This is another data set of the same source.

For orientation: EC50 means the concentration at which the effect is half-maximal. A low value points to higher potency in that assay. Usually Ki stands for the equilibrium dissociation constant of an inhibitor or competing ligand from its target. For orientation: IC50 means the midpoint of a concentration-inhibition curve. Low values mean inhibition by little substance, high ones a need for much substance. `COc1ccc(C2Oc3ccccc3-c3ccc4c(c32)C(C)=CC(C)(C)N4)cc1` (stereo unspecified): the 50% effective concentration (EC50) in assay [1] was more than 10000 nM. In assay [2], this compound came in with a Ki of 13.3 nM. Further, the figures for the Efficacy in [3] and in [5] were less than 20% and 65%, respectively. This compound also returned a half-maximal inhibitory concentration (IC50) in [4] of 105 nM.

As for `CC1=CC(C)(C)Nc2ccc3c(c21)C(c1ccc(F)c(C(F)(F)F)c1)Oc1ccccc1-3` (stereo unspecified), in assay [1], a half-maximal effect (EC50) was put at 25 nM. In assay [2], this compound returned a Ki of 6.8 nM. The Efficacy was found to be 60% in assay [3] and 56% in assay [5]. In addition, in [4], 4600 nM corresponded to half-maximal inhibition (IC50).

In assay [6], `CC(=O)O[C@]1(C(C)=O)CC[C@H]2[C@@H]3C[C@H](C)C4=CC(=O)CC[C@]4(C)[C@H]3CC[C@@]21C` [MEDROXYPROGESTERONE ACETATE] displayed a concentration for a half-maximal effect (EC50) of 10 nM. The same compound registered an IC50 in [7] of 1200 nM. The same compound came in with a Ki in [8] of 13.2 nM.

The compound `CC1=CC(C)(C)Nc2ccc3c(c21)C(c1cccc(F)c1)Oc1ccccc1-3` (stereo unspecified) gave an EC50 in assay [1] of 8 nM. The same compound displayed an inhibitory constant (Ki) in assay [2] of 0.69 nM. The Efficacy turned out to be 48% in assay [3] and 74% in assay [5]. The IC50 in assay [4] stood at 150 nM.

In assay [1], `CC1=CC(C)(C)Nc2ccc3c(c21)C(c1cc(F)cc(Br)c1)Oc1ccccc1-3` (stereo unspecified) showed a 50% effective concentration (EC50) of 27 nM. In addition, affinity in assay [2] was put at a Ki of 2.4 nM. Also, the figures for the Efficacy in [3] and in [5] were 49% and 65%, respectively. Also, half-maximal inhibition in assay [4] (IC50) was put at 1210 nM.

On to `CC1=CC(C)(C)Nc2ccc3c(c21)C(c1ccc(F)cc1)Oc1ccccc1-3` (stereo unspecified), for which, in [1], the midpoint of the response, the EC50, lay at 8 nM. The Ki in assay [2] is 5.3 nM. In addition, the results for the Efficacy in [3] and in assay [5] were 28% and 77%, respectively. In assay [4], this compound registered an IC50 of 342 nM.

Compound `CC(=O)c1ccc(C2Oc3ccccc3-c3ccc4c(c32)C(C)=CC(C)(C)N4)cc1` (stereo unspecified) registered a 50% effective concentration (EC50) in assay [1] of more than 10000 nM. In [2], the inhibition constant Ki was 8.8 nM. Further, the Efficacy was less than 20% in assay [3] and 68% in [5]. This compound also showed an IC50 in assay [4] of 132 nM.

In the case of `CC1=CC(C)(C)Nc2ccc3c(c21)C(c1ccc(Br)nc1)Oc1ccccc1-3` (stereo unspecified), in assay [1], the response was half-maximal at 3900 nM (EC50). In addition, in assay [2], the inhibitory constant (Ki) stood at 3.9 nM. In addition, the Efficacy in assay [3] was 24%; in [5] it was 86%. The same compound returned an IC50 in assay [4] of 54 nM.

Take `CC1=CC(C)(C)Nc2ccc3c(c21)C(c1cccc(Br)n1)Oc1ccccc1-3` (stereo unspecified): in [1], a half-maximal effect (EC50) was put at 1700 nM. This compound returned a Ki in assay [2] of 13.8 nM. The Efficacy in [3] was determined as 21%; in assay [5], 86%. In assay [4], this compound displayed an IC50 of 71 nM.

As for `CC1=CC(C)(C)Nc2ccc3c(c21)C(c1ccccc1)Oc1ccccc1-3` (stereo unspecified), the values for the Ki in assay [9], in assay [8] and in [2] were 1860 nM, 154 nM and 3.6 nM, respectively. The midpoint of the response in [1], the EC50, lay at 156 nM. The IC50 was 354 nM in [7], 745 nM in [10], 290 nM in assay [4] and 226 nM in assay [11].

As for `CC1=CC(C)(C)Nc2ccc3c(c21)C(c1ccc(C(F)(F)F)cc1)Oc1ccccc1-3` (stereo unspecified), it took 33 nM to reach a half-maximal effect in assay [1] (EC50). Moreover, the affinity in assay [2], expressed as Ki, was 10.8 nM. Besides, the Efficacy in assay [3] was determined as 35%; in assay [5] it was 49%. The compound further gave an IC50 in assay [4] of 150 nM.
